ChEMBL document CHEMBL1938269, “Synthesis and biological evaluation of 7-O-modified oroxylin A derivatives” (Bioorg Med Chem Lett, 2012)
pIC50: −log10 of the molar value. The source made the active and inactive calls. The rule behind the calls is not given here.

Experiments:
[1] = system: HCT-116; test: Antiproliferative activity against human HCT116 cells after 48 hrs by MTT assay; format: functional, cell-based; details: HCT-116, 48 h
[2] = system: HepG2; test: Antiproliferative activity against human HepG2 cells after 48 hrs by MTT assay; format: functional, cell-based; details: HepG2, 48 h
[3] = Antiproliferative activity against human BCG823 cells after 48 hrs by MTT assay; format: functional, cell-based; details: BCG823, 48 h
[4] = system: HCT-116; test: Ratio of oroxylin A IC50 to compound IC50 for human HCT116 cells; format: functional
[5] = system: HepG2; test: Induction of apoptosis in human HepG2 cells assessed as late apoptotic cells at 1 uM after 72 hrs by annexin-V FITC and PI staining based flow cytometry (reference value: 1.4 +/- 0.0%); format: functional
[6] = system: HepG2; test: Induction of apoptosis in human HepG2 cells assessed as early apoptotic cells at 4 uM after 72 hrs by annexin-V FITC and PI staining based flow cytometry (reference value: 1.4 +/- 0.1%); format: functional
[7] = system: HepG2; test: Induction of apoptosis in human HepG2 cells assessed as non-viable necrotic cells at 1 uM after 72 hrs by annexin-V FITC and PI staining based flow cytometry (reference value: 2.7 +/- 0.1%); format: functional
[8] = system: HepG2; test: Induction of apoptosis in human HepG2 cells assessed as chromatin congregation and karyopyknosis at 1 to 4 uM after 72 hrs by DAPI staining-based fluorescent microscopy; format: functional, cell-based
How it was run: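 HepG2 cells exposed for 72 h, with untreated cells as control. Nuclei were stained with DAPI and viewed by fluorescence microscopy at 400×. Apoptotic cells were scored by chromatin congregation and karyopyknosis, seen as bright nuclear fluorescence. Arrows mark apoptotic cells.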

[9] = system: HepG2; test: Induction of apoptosis in human HepG2 cells assessed as early apoptotic cells at 1 uM after 72 hrs by annexin-V FITC and PI staining based flow cytometry (reference value: 1.4 +/- 0.1%); format: functional
[10] = system: HepG2; test: Ratio of oroxylin A IC50 to compound IC50 for human HepG2 cells; format: functional
[11] = system: HepG2; test: Induction of apoptosis in human HepG2 cells assessed as non-viable necrotic cells at 2 uM after 72 hrs by annexin-V FITC and PI staining based flow cytometry (reference value: 2.7 +/- 0.1%); format: functional
[12] = system: HepG2; test: Induction of apoptosis in human HepG2 cells assessed as viable cells at 2 uM after 72 hrs by annexin-V FITC and PI staining based flow cytometry (reference value: 94.5 +/- 0.6%); format: functional; details: HepG2, 72 h, read-out: Activity
[13] = system: HepG2; test: Induction of apoptosis in human HepG2 cells assessed as viable cells at 1 uM after 72 hrs by annexin-V FITC and PI staining based flow cytometry (reference value: 94.5 +/- 0.6%); format: functional; details: HepG2, 72 h, read-out: Activity
[14] = system: HepG2; test: Induction of apoptosis in human HepG2 cells assessed as early apoptotic cells at 2 uM after 72 hrs by annexin-V FITC and PI staining based flow cytometry (reference value: 1.4 +/- 0.1%); format: functional
[15] = Ratio of oroxylin A IC50 to compound IC50 for human BCG823 cells; format: functional
[16] = system: HepG2; test: Induction of apoptosis in human HepG2 cells assessed as late apoptotic cells at 2 uM after 72 hrs by annexin-V FITC and PI staining based flow cytometry (reference value: 1.4 +/- 0.0%); format: functional
[17] = system: HepG2; test: Induction of apoptosis in human HepG2 cells assessed as viable cells at 4 uM after 72 hrs by annexin-V FITC and PI staining based flow cytometry (reference value: 94.5 +/- 0.6%); format: functional; details: HepG2, 72 h, read-out: Activity
[18] = system: HepG2; test: Induction of apoptosis in human HepG2 cells assessed as late apoptotic cells at 4 uM after 72 hrs by annexin-V FITC and PI staining based flow cytometry (reference value: 1.4 +/- 0.0%); format: functional
[19] = system: HepG2; test: Induction of apoptosis in human HepG2 cells assessed as non-viable necrotic cells at 4 uM after 72 hrs by annexin-V FITC and PI staining based flow cytometry (reference value: 2.7 +/- 0.1%); format: functional

Row | SMILES | pIC50 [1] | pIC50 [2] | pIC50 [3] | other results
1 | COc1c(OCCCN2CCCCC2)cc2oc(-c3ccccc3)cc(=O)c2c1O | 4.66 | 5.17 | 5.01 | –
2 | COc1c(OCCCN2CCN(C)CC2)cc2oc(-c3ccccc3)cc(=O)c2c1O | 4.37 | 4.52 | 4.37 | –
3 | COc1c(OCCCCN2CCCCC2)cc2oc(-c3ccccc3)cc(=O)c2c1O | 5.52 | 5.62 | 5.18 | Ratio IC50 [4]: 5; Activity [5]: 1.9%; Activity [6]: 14%; Activity [7]: 5.8%; Activity [8]: Active; Activity [9]: 3.4%; Ratio IC50 [10]: 5; Activity [11]: 2.7%; viability at 2 µM [12]: 87.2%; viability at 1 µM [13]: 88.9%; Activity [14]: 6.5%; Ratio IC50 [15]: 5; Activity [16]: 3.5%; viability at 4 µM [17]: 30.6%; Activity [18]: 17.9%; Activity [19]: 37.5%
4 | COc1c(OCCCCN2CCN(C)CC2)cc2oc(-c3ccccc3)cc(=O)c2c1O | 4.90 | 4.57 | 4.45 | –
5 | COc1c(OCCCN2CCOCC2)cc2oc(-c3ccccc3)cc(=O)c2c1O | 4.28 | 4.13 | 4.38 | –
6 | CCN(CC)CCOc1cc2oc(-c3ccccc3)cc(=O)c2c(O)c1OC | 4.40 | 4.92 | 4.89 | –
7 | COc1c(OCCN2CCCCC2)cc2oc(-c3ccccc3)cc(=O)c2c1O | 4.68 | 4.77 | 4.57 | –
8 | COc1c(OCCN2CCN(C)CC2)cc2oc(-c3ccccc3)cc(=O)c2c1O | 4.26 | 4.81 | 4.69 | –
9 | COc1c(O)cc2oc(-c3ccccc3)cc(=O)c2c1O [OROXYLIN A] | 4.47 | 4.64 | 4.59 | –
10 | CCN(CC)CCCOc1cc2oc(-c3ccccc3)cc(=O)c2c(O)c1OC | 4.63 | 4.74 | 5.46 | –
11 | COc1c(OCCN2CCCC2)cc2oc(-c3ccccc3)cc(=O)c2c1O | 4.63 | 5.01 | 4.64 | –
12 | COc1c(OCCCCN2CCOCC2)cc2oc(-c3ccccc3)cc(=O)c2c1O | 4.49 | 4.30 | 4.57 | –
13 | CCN(CC)CCCCOc1cc2oc(-c3ccccc3)cc(=O)c2c(O)c1OC | 5.29 | 5.18 | 5.20 | Ratio IC50 [4]: 5; Ratio IC50 [10]: 5; Ratio IC50 [15]: 5
14 | COc1c(OCCN2CCOCC2)cc2oc(-c3ccccc3)cc(=O)c2c1O | 4.25 | 4.17 | 4.42 | –
15 | COc1c(OCCCCN2CCCC2)cc2oc(-c3ccccc3)cc(=O)c2c1O | 5.85 | 5.33 | 5.02 | Ratio IC50 [4]: 5; Ratio IC50 [10]: 5; Ratio IC50 [15]: 5
16 | COc1c(OCCCN2CCCC2)cc2oc(-c3ccccc3)cc(=O)c2c1O | 4.58 | 4.69 | 4.92 | –
